Data as given in ChEMBL document CHEMBL1131215, “Anhydrolide macrolides. 1. Synthesis and antibacterial activity of 2,3-anhydro-6-O-methyl 11,12-carbamate erythromycin A analogues” (1998).
≈ marks a conversion by molar mass, not a printed value.

Legend:
Assay type in all cases: functional
Haemophilus influenzae = experiment: In vitro antibacterial activity against DILL strain of Haemophilus influenzae.
Procedure, shortened: (§1)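 MIC determined by standard agar dilution; values in μg/mL.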

Staphylococcus aureus [1] = experiment: In vitro antibacterial activity against 6538P strain of Staphylococcus aureus; procedure, shortened: as §1
Streptococcus pneumoniae [2] = experiment: In vitro antibacterial activity against 5649 strain of Streptococcus pneumoniae; details: Streptococcus pneumoniae; procedure, shortened: as §1
Streptococcus pneumoniae [3] = experiment: In vitro antibacterial activity against 5979 strain of Streptococcus pneumoniae; procedure, shortened: as §1
Streptococcus pneumoniae [4] = experiment: In vitro antibacterial activity against ATCC 6303 strain of Streptococcus pneumoniae; details: Streptococcus pneumoniae, ATCC 6303; procedure, shortened: as §1
Streptococcus pyogenes [5] = experiment: In vitro antibacterial activity against PIU 2548 strain of Streptococcus pyogenes; procedure, shortened: as §1
Staphylococcus aureus [6] = experiment: In vitro antibacterial activity against A5177 strain of Staphylococcus aureus; details: Staphylococcus aureus; procedure, shortened: as §1
Streptococcus pyogenes [7] = experiment: In vitro antibacterial activity against 930 strain of Streptococcus pyogenes; details: Streptococcus pyogenes; procedure, shortened: as §1
[8] = In vitro antibacterial activity against A-5278 strain of Staphylococcus aureus; details: Staphylococcus aureus; procedure, shortened: as §1
Mus musculus [9] = experiment: Effective dose when administered orally in mice infected with Staphylococcus aureus NCTC-10649M.; details: po
Procedure, shortened: (§2)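 Mice infected intraperitoneally with 1000 × LD₅₀ (S. aureus) or […] × LD₅₀ (S. pneumoniae). Compound given orally (po) or subcutaneously (sc) at 1 and 5 h post-infection. ED₅₀ expressed in mg/kg/day with 95% confidence interval.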

Mus musculus [10] = experiment: Effective dose when administered orally in mice infected with Streptococcus pneumoniae ATCC 6303; details: po; procedure, shortened: as §2
Staphylococcus aureus [11] = experiment: In vivo antibacterial activity in mice infected with Staphylococcus aureus NCTC-10649M.
Streptococcus pneumoniae [12] = experiment: In vivo antibacterial activity in mice infected with Streptococcus pneumoniae ATCC 6303

| SMILES | MIC (Haemophilus influenzae) | MIC (Staphylococcus aureus [1]; Staphylococcus aureus) | MIC (Streptococcus pneumoniae [2]) | MIC (Streptococcus pneumoniae [3]) | MIC (Streptococcus pneumoniae [4]) | MIC (Streptococcus pyogenes [5]; Streptococcus pyogenes) | MIC (Staphylococcus aureus [6]) | MIC (Streptococcus pyogenes [7]) | MIC [8] | MIC (Staphylococcus aureus [11]) | MIC (Streptococcus pneumoniae [12]) | MIC (Staphylococcus aureus [1]) | MIC (Streptococcus pyogenes [5]) | ED50 (Mus musculus [9]) | ED50 (Mus musculus [10]) |
| --- | --- | --- | --- | --- | --- | --- | --- | --- | --- | --- | --- | --- | --- | --- | --- |
| CC[C@H]1OC(=O)/C(C)=C/[C@H](C)[C@@H](O[C@@H]2O[C@H](C)C[C@H](N(C)C)[C@H]2O)[C@@](C)(OC)C[C@@H](C)C(=O)[C@H](C)[C@H]2N(CCCOc3cccc4cccnc34)C(=O)O[C@]12C | 8 µg/mL (≈ 10.2 µM) | 1.56 µg/mL (≈ 1.99 µM) | 2 µg/mL (≈ 2.56 µM) | > 16 µg/mL | < 0.004 µg/mL | 0.2 µg/mL (≈ 0.256 µM) | – | – | – | – | – | – | – | – | – |
| CC[C@H]1OC(=O)/C(C)=C/[C@H](C)[C@@H](O[C@@H]2O[C@H](C)C[C@H](N(C)C)[C@H]2O)[C@@](C)(OC)C[C@@H](C)C(=O)[C@H](C)[C@H]2N(CCc3cccs3)C(=O)O[C@]12C | 16 µg/mL (≈ 22.6 µM) | 0.39 µg/mL (≈ 0.552 µM) | 0.5 µg/mL (≈ 0.707 µM) | 32 µg/mL (≈ 45.3 µM) | 0.125 µg/mL (≈ 0.177 µM) | 0.2 µg/mL (≈ 0.283 µM) | 0.39 µg/mL (≈ 0.552 µM) | 25 µg/mL (≈ 35.4 µM) | 50 µg/mL (≈ 70.7 µM) | – | – | – | – | – | – |
| CC[C@H]1OC(=O)/C(C)=C/[C@H](C)[C@@H](O[C@@H]2O[C@H](C)C[C@H](N(C)C)[C@H]2O)[C@@](C)(OC)C[C@@H](C)[C@@H]2NCCN3C(=O)O[C@@]1(C)[C@H]3[C@H]2C | > 64 µg/mL | 12.5 µg/mL (≈ 20 µM) | 2 µg/mL (≈ 3.21 µM) | > 64 µg/mL | 1 µg/mL (≈ 1.6 µM) | 1.56 µg/mL (≈ 2.5 µM) | 6.2 µg/mL (≈ 9.94 µM) | – | – | – | – | – | – | – | – |
| CC[C@H]1OC(=O)/C(C)=C/[C@H](C)[C@@H](O[C@@H]2O[C@H](C)C[C@H](N(C)C)[C@H]2O)[C@@](C)(OC)C[C@@H](C)C(=O)[C@H](C)[C@H]2N(CC/C=C\c3ccc(Cl)cc3)C(=O)O[C@]12C | 32 µg/mL (≈ 42 µM) | 0.39 µg/mL (≈ 0.512 µM) | 1 µg/mL (≈ 1.31 µM) | 8 µg/mL (≈ 10.5 µM) | 0.12 µg/mL (≈ 0.158 µM) | 0.2 µg/mL (≈ 0.263 µM) | – | 3.1 µg/mL (≈ 4.07 µM) | 12.5 µg/mL (≈ 16.4 µM) | – | – | – | – | – | – |
| CC[C@H]1OC(=O)/C(C)=C/[C@H](C)[C@@H](O[C@@H]2O[C@H](C)C[C@H](N(C)C)[C@H]2O)[C@@](C)(OC)C[C@@H](C)C(=O)[C@H](C)[C@H]2NC(=O)O[C@@]21C (stereo in doubt; 6) | – | – | 0.5 µg/mL (≈ 0.838 µM) | – | 0.25 µg/mL (≈ 0.419 µM) | – | 0.78 µg/mL (≈ 1.31 µM) | – | – | 1.56 µg/mL (≈ 2.61 µM) | 0.25 µg/mL (≈ 0.419 µM) | 1.56 µg/mL (≈ 2.61 µM) | 0.2 µg/mL (≈ 0.335 µM) | 35.8 mg/kg/day | > 40 mg/kg/day |

Continued, in another order:

| MIC (Haemophilus influenzae) | MIC (Staphylococcus aureus [1]; Staphylococcus aureus) | MIC (Streptococcus pneumoniae [2]) | MIC (Streptococcus pneumoniae [3]) | MIC (Streptococcus pneumoniae [4]) | MIC (Streptococcus pyogenes [5]; Streptococcus pyogenes) | MIC (Staphylococcus aureus [6]) | MIC (Streptococcus pyogenes [7]) | MIC [8] | MIC (Staphylococcus aureus [11]) | MIC (Streptococcus pneumoniae [12]) | MIC (Staphylococcus aureus [1]) | MIC (Streptococcus pyogenes [5]) | SMILES | ED50 (Mus musculus [9]) | ED50 (Mus musculus [10]) |
| --- | --- | --- | --- | --- | --- | --- | --- | --- | --- | --- | --- | --- | --- | --- | --- |
| 16 µg/mL (≈ 21.9 µM) | 0.39 µg/mL (≈ 0.534 µM) | 2 µg/mL (≈ 2.74 µM) | 64 µg/mL (≈ 87.6 µM) | 0.25 µg/mL (≈ 0.342 µM) | 0.39 µg/mL (≈ 0.534 µM) | 0.39 µg/mL (≈ 0.534 µM) | 25 µg/mL (≈ 34.2 µM) | – | 0.39 µg/mL (≈ 0.534 µM) | 0.25 µg/mL (≈ 0.342 µM) | – | – | CC[C@H]1OC(=O)/C(C)=C/[C@H](C)[C@@H](O[C@@H]2O[C@H](C)C[C@H](N(C)C)[C@H]2O)[C@@](C)(OC)C[C@@H](C)C(=O)[C@H](C)[C@H]2N(CCc3cccc(OC)c3)C(=O)O[C@]12C | > 100 mg/kg/day | > 100 mg/kg/day |
| 32 µg/mL (≈ 41.6 µM) | 0.39 µg/mL (≈ 0.507 µM) | 1 µg/mL (≈ 1.3 µM) | 16 µg/mL (≈ 20.8 µM) | 0.125 µg/mL (≈ 0.163 µM) | 0.78 µg/mL (≈ 1.01 µM) | 0.78 µg/mL (≈ 1.01 µM) | 6.2 µg/mL (≈ 8.06 µM) | 25 µg/mL (≈ 32.5 µM) | – | – | – | – | CC[C@H]1OC(=O)/C(C)=C/[C@H](C)[C@@H](O[C@@H]2O[C@H](C)C[C@H](N(C)C)[C@H]2O)[C@@](C)(OC)C[C@@H](C)C(=O)[C@H](C)[C@H]2N(CCc3cccc(C(F)(F)F)c3)C(=O)O[C@]12C | – | – |
| 16 µg/mL (≈ 22.3 µM) | 0.39 µg/mL (≈ 0.542 µM) | 1 µg/mL (≈ 1.39 µM) | 32 µg/mL (≈ 44.5 µM) | 0.125 µg/mL (≈ 0.174 µM) | 0.39 µg/mL (≈ 0.542 µM) | 0.39 µg/mL (≈ 0.542 µM) | 25 µg/mL (≈ 34.8 µM) | 50 µg/mL (≈ 69.6 µM) | 0.39 µg/mL (≈ 0.542 µM) | 0.125 µg/mL (≈ 0.174 µM) | – | – | CC[C@H]1OC(=O)/C(C)=C/[C@H](C)[C@@H](O[C@@H]2O[C@H](C)C[C@H](N(C)C)[C@H]2O)[C@@](C)(OC)C[C@@H](C)C(=O)[C@H](C)[C@H]2N(CCc3ccc(F)cc3)C(=O)O[C@]12C | > 100 mg/kg/day | > 40 mg/kg/day |
